Test results: article PMC2292216 (The Journal of Experimental Medicine, 2008)

Tests used:
[1] = target: T1, BLT2 (Homo sapiens, UniProt Q9NPC1); conditions: cited from earlier work
T1 sequence (Q9NPC1 1-358): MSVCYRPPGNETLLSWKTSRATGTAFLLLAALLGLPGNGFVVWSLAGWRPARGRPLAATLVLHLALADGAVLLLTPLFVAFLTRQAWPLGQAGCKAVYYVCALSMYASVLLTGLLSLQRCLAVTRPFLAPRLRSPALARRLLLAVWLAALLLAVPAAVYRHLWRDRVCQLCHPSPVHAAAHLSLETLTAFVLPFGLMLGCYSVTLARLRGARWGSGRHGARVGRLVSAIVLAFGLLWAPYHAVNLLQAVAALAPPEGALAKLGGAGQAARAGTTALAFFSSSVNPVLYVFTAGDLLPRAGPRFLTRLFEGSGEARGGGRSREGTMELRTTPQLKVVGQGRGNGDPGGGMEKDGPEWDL

[2] = target: T1, BLT2; experiment: cAMP assay; assay type: cell-based
[3] = target: T1, BLT2; experiment: Boyden chamber chemotaxis assay of CHO-BLT2 cells; assay type: cell-based; conditions: for concentration required for maximal chemotaxis: Boyden chamber
[4] = tested on: mouse BMMCs; experiment: Chemotaxis; assay type: cell-based
Summary of the method: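 BMMCs from WT, BLT1-KO and BLT2-KO mice (knockouts backcrossed to BALB/c for 10 generations) grown in RPMI 1640 with 10% fetal calf serum, 0.1 mM nonessential amino acids and 50% WEHI-3 cell-conditioned medium; maturation checked by flow cytometry. Migration toward test compound measured; stem cell factor (via c-kit) as positive control.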

[5] = target: T1, BLT2; experiment: [3H]LTB4 displacement assay, membrane preparations of CHO-BLT2 cells; assay type: binding
[6] = target: T2, human BLT1 (Homo sapiens, UniProt Q15722); experiment: Intracellular calcium mobilization in CHO-BLT1 cells; assay type: cell-based; conditions: concentrations as high as 3.3 μM
T2 sequence (Q15722 whole entry): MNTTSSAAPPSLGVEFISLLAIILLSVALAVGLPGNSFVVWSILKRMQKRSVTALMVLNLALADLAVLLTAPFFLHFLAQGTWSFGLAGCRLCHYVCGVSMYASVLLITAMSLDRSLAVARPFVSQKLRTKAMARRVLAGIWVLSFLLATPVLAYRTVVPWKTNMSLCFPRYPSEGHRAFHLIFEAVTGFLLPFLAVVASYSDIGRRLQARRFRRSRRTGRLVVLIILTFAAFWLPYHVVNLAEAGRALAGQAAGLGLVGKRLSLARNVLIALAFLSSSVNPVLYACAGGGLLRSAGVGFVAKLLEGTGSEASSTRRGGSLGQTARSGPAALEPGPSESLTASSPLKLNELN

[7] = target: T1, BLT2; experiment: IP accumulation assay in COS-7 cells coexpressing BLT2 and G14; assay type: cell-based
[8] = target: T3, mouse BLT2 (Mus musculus, UniProt Q9JJL9); experiment: IP accumulation assay in cells cotransfected with mouse BLT2 and G14; assay type: cell-based
T3 sequence (Q9JJL9 1-360): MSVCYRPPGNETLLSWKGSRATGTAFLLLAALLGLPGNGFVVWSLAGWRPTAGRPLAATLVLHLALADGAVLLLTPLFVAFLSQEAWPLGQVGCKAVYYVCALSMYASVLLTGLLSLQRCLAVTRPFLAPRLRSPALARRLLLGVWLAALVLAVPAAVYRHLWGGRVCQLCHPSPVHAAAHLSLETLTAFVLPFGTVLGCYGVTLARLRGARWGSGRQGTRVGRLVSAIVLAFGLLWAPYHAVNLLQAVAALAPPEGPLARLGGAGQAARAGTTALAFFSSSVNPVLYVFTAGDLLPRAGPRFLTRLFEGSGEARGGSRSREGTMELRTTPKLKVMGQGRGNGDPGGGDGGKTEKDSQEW

[9] = target: T2, human BLT1; experiment: cAMP assay; assay type: cell-based; conditions: CHO-BLT1 cells, 50 μM forskolin
[10] = target: T2, human BLT1; experiment: Boyden chamber chemotaxis assay of CHO-BLT1 cells; assay type: cell-based
[11] = target: T1, BLT2; experiment: Cytosensor microphysiometer assay in CHO-BLT2 cells; assay type: cell-based
Summary of the method: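 CHO cells stably expressing BLT2, with BLT1 and mock transfectants alongside. Proton flux recorded by cytosensor microphysiometer on exposure to lipid extracts from rat, mouse or platelet sources, or to 1-min RP-HPLC fractions (MeOH/H2O/AcOH 70:30:0.01). ATP served as control for endogenous purinergic receptors.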

[12] = tested on: platelets; experiment: Platelet aggregation; assay type: cell-based; conditions: unpublished data

Compound | agonist activity at BLT2 [1] | migration of BMMCs ([4]; BMMCs from BLT1-KO mice) | migration of BMMCs ([4]; BMMCs from BLT2-KO mice) | migration of BMMCs ([4]; BMMCs from WT mice) | concentration required for maximal chemotaxis [3] | also measured
CCCCC[C@H](O)/C=C/C=C\C/C=C\C/C=C\CCCC(=O)O [15-HETE] | weak agonists |  |  |  |  | 
pertussis toxin |  |  |  |  |  | effect of pretreatment on 12-HHT-dependent adenylyl cyclase inhibition ([2]; CHO-BLT2 cells, pretreatment): completely blocked; effect of pretreatment on 12-HHT-induced chemotaxis ([3]; pretreatment): completely abolished
SCF: stem cell factor, positive control inducing chemotaxis through the c-kit receptor |  | induced robust chemotaxis | induced robust chemotaxis | induced robust chemotaxis |  | 
CCCCC/C=C\C[C@H](O)/C=C/C=C\C/C=C\CCCC(=O)O [12-HETE] | weak agonists |  |  |  |  | 
CCCCC[C@H](O)/C=C/C=C/C/C=C\CCCC(=O)O [12-HHT, 12(S)-hydroxyheptadeca-5Z, 8E, 10E–trienoic acid] |  | migrated in response to 12-HHT |  | migrated in response to 12-HHT | 30 nM | IC50 [5]: 2.8 nM; calcium mobilization [6]: failed to induce calcium mobilization; EC50 [7]: 5.4 nM; activation of mouse BLT2 by IP accumulation [8]: activated mouse BLT2; IC50 [2]: 1 nM; adenylyl cyclase inhibition [9]: had no effect; chemotaxis [10]: failed to induce chemotaxis; activation of BLT2 in the cytosensor assay [11]: able to activate BLT2; agonistic activity in platelet aggregation [12]: did not display agonistic activity
CCCCC/C=C\C[C@@H](O)/C=C/C=C/C=C\[C@@H](O)CCCC(=O)O [LTB4, 5(S), 12(R)-dihydroxy-6, 14-cis-8, 10-trans-eicosatetraenoic acid] |  |  | migrated in response to LTB4 | migrated in response to LTB4 | > 1,000 nM | 
